Assay results: article PMC5856607 (Journal of pharmaceutical sciences, 2017)
Read-outs that look alike come from different tables or passages of the source. Each block holds one compound with its values, some of them ahead of it.

How the values were obtained:
Caco-2 cells [1] = format: in vitro ADME, human; settings: for fraction of CDF in the basolateral compartment / fraction of CDF in the cell compartment at 120-minutes: average; for fraction of CDF present in the apical compartment / total CDF production, % of the CDFDA dose: mean ± standard deviation
Caco-2 cells [2] = format: in vitro ADME, human; settings: for model predicted effect on CDF clearance across the apical membrane: co-exposure with agent; for β-adjustment factor for enhancement of basolateral membrane clearance (Clcdf,bl), estimate (% RSE): Equation 2, agent 10, 30, 100 μM; for Clcdf,ap, efflux clearance of CDF across the apical membrane, parameter estimate (% RSE) / Clcdf,bl, efflux clearance of CDF across the basolateral membrane, parameter estimate (% RSE) / Clhydrolysis, intracellular hydrolysis of CDFDA, parameter estimate (% RSE): control; for β-adjustment factor for enhancement of CDFDA hydrolysis clearance (Clhydrolysis), estimate (% RSE): Equation 2
[3] = system: CDFDA hydrolysis in Caco-2 cell homogenates; settings: cited from earlier work; for effect on CDFDA hydrolysis in Caco-2 cell homogenates: 100 μM
Caco-2 cells [4] = experiment: CDF transport across Caco-2 monolayers following CDF dosing; format: in vitro ADME, human
In short: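 Caco-2 cells (passages 32–58) were grown 18–24 days on collagen-coated 0.4 μm PTFE Transwells. They were pre-incubated 30 min in pH 7.4 transport buffer with 0.1% DMSO/0.1% ethanol, then given 5 μM CDF apically or basolaterally at 37°C with 150 rpm shaking. CDF was quantified against 7.8–1000 nM standards. Clearance = transport rate/mean initial–final donor concentration. A two-compartment passive paracellular population model was fitted by QRPEM, 13 filters per direction.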

[5] = system: canalicular membrane of rat hepatocytes; settings: cited from earlier work
[6] = cited from earlier work
Caco-2 cells [7] = settings: contemporaneous studies; cited from earlier work
Caco-2 cells [8] = settings: % of dose, cited from earlier work
[9] = CDFDA hydrolysis in transport buffer; format: physicochemical; settings: 37°C
[10] = apical 5 μM CDFDA with 100 μM agent
[11] = apical 5 μM CDFDA with 100 μM agent, 9 filters
[12] = basolateral 5 μM CDFDA with 100 μM agent
[13] = basolateral 5 μM CDFDA with 100 μM agent, 9 filters
[14] = control experiments, CDFDA dosing
[15] = apical dosing 5 μM CDFDA, 500 simulations
[16] = basolateral dosing 5 μM CDFDA, 500 simulations
[17] = apical 5 μM CDFDA alone (Control)
[18] = basolateral 5 μM CDFDA alone (Control)

Compound: Glyceollin
AB Donor (apical) CDF at 120 minutes, mean (Caco-2 cells [1]; [10]): 95 pmoles/well | AB Intracellular CDF at 120 minutes, mean (Caco-2 cells [1]; [10]): 15 pmoles/well | AB directional CDF flux, mean (Caco-2 cells [1]; [11]): 0.63 pmol/min | BA Donor (basolateral) CDF at 120 minutes, mean (Caco-2 cells [1]; [12]): 187 pmoles/well | BA Intracellular CDF at 120 minutes, mean (Caco-2 cells [1]; [12]): 30 pmoles/well | BA directional CDF flux, mean (Caco-2 cells [1]; [13]): 0.53 pmol/min | model predicted effect on CDF clearance across the apical membrane (Caco-2 cells [2]; CDFDA dosing): no effect on apical membrane clearance | β-adjustment factor for enhancement of basolateral membrane clearance (Clcdf,bl), estimate (% RSE) (Caco-2 cells [2]; apical CDFDA dosing): 2.2 × 10^−2 (<0.1) | β-adjustment factor for enhancement of basolateral membrane clearance (Clcdf,bl), estimate (% RSE) (Caco-2 cells [2]; basolateral CDFDA dosing): 1.8 × 10^−2 (2.9) | effect on CDFDA hydrolysis in Caco-2 cell homogenates [3]: no effect

CDF clearance across Caco-2 cells, model based analysis, AB/BA combined, population estimate (RSE,%) (Caco-2 cells [4]; 5 μM CDF, simultaneous modeling of AB and BA directions): 1.6 × 10^−5 (11.7) mL/min | CDF clearance across Caco-2 cells, model independent analysis, AB, mean (CV,%) (Caco-2 cells [4]; apical exposure to 5 μM CDF, 5 occasions, 13 filters): 1.6 × 10^−5 (30.3) mL/min | CDF clearance across Caco-2 cells, model based analysis, AB, population estimate (RSE,%) (Caco-2 cells [4]; apical exposure to 5 μM CDF, two-compartment model): 1.3 × 10^−5 (19.0) mL/min | CDF clearance across Caco-2 cells, model independent analysis, BA, mean (CV,%) (Caco-2 cells [4]; basolateral exposure to 5 μM CDF, 5 occasions, 13 filters): 2.1 × 10^−5 (3.3) mL/min | CDF clearance across Caco-2 cells, model based analysis, BA, population estimate (RSE,%) (Caco-2 cells [4]; basolateral exposure to 5 μM CDF, two-compartment model): 2.0 × 10^−5 (10.9) mL/min | fraction of CDF in the basolateral compartment (Caco-2 cells [1]; apical CDFDA dosing): 1.1% | fraction of CDF in the cell compartment at 120-minutes (Caco-2 cells [1]; apical CDFDA dosing): 1.5% | fraction of CDF present in the apical compartment (Caco-2 cells [1]; apical CDFDA dosing, n = 16 occasions): 4.0 ± 2.33% | fraction of CDF in the basolateral compartment (Caco-2 cells [1]; basolateral CDFDA dosing): 1.0% | fraction of CDF in the cell compartment at 120-minutes (Caco-2 cells [1]; basolateral CDFDA dosing): 1.3% | fraction of CDF present in the apical compartment (Caco-2 cells [1]; basolateral CDFDA dosing): 1.9 ± 1.24% | mean ratio of CDF cell content, basolateral versus apical dosing (Caco-2 cells [1]; [14]): 2.9 | mean ratio of CDF flux, basolateral versus apical dosing (Caco-2 cells [1]; [14]): 2.9 | ratio of basolateral to apical dosing transcellular CDF clearance (Caco-2 cells [2]; Equations 3a–b with 3-compartment model estimates): 2.9 | simulated intracellular CDF concentration, average (Caco-2 cells [2]; apical CDFDA dosing): 10 µM | Clcdf,ap, bootstrap analysis median (90% confidence interval) (Caco-2 cells [2]; [15]): 2.2 × 10^−5 (1.7 – 2.6 × 10^−5) mL/min | Clcdf,bl, bootstrap analysis median (90% confidence interval) (Caco-2 cells [2]; [15]): 1.3 × 10^−5 (1.2 – 1.4 × 10^−5) mL/min | Clcdf,ap, efflux clearance of CDF across the apical membrane, parameter estimate (% RSE) (Caco-2 cells [2]; apical dosing 5 μM CDFDA): 8.4 × 10^−5 (<0.1) mL/min | Clcdf,bl, efflux clearance of CDF across the basolateral membrane, parameter estimate (% RSE) (Caco-2 cells [2]; apical dosing 5 μM CDFDA): 5.6 × 10^−5 (0.1) mL/min | simulated intracellular CDF concentration, average (Caco-2 cells [2]; basolateral CDFDA dosing): 24 µM | Clcdf,ap, bootstrap analysis median (90% confidence interval) (Caco-2 cells [2]; [16]): 8.3 × 10^−5 (7.1 – 10.8 × 10^−5) mL/min | Clcdf,bl, bootstrap analysis median (90% confidence interval) (Caco-2 cells [2]; [16]): 5.1 × 10^−5 (3.8 – 6.7 × 10^−5) mL/min | Clcdf,ap, efflux clearance of CDF across the apical membrane, parameter estimate (% RSE) (Caco-2 cells [2]; basolateral dosing 5 μM CDFDA): 8.5 × 10^−5 (0.2) mL/min | Clcdf,bl, efflux clearance of CDF across the basolateral membrane, parameter estimate (% RSE) (Caco-2 cells [2]; basolateral dosing 5 μM CDFDA): 5.2 × 10^−5 (0.2) mL/min | fold larger apical versus basolateral membrane CDF clearance (Caco-2 cells [2]; following both apical and basolateral dosing): approximately 1.5 fold
Compound: 5 (and 6)-Carboxy-2′,7′-Dichloroflourescein [CDF]
Km ([5]; read-out: Km, high affinity state, Sprague-Dawley rats): 3 µM | Km ([5]; read-out: Km, high affinity state, Wistar rats): 9 µM | Km ([5]; read-out: Km, low affinity state, Sprague-Dawley rats): 192 µM | Km ([5]; read-out: Km, low affinity state, Wistar rats): 69 µM | protein binding [6]: 15 – 20%

Compound: CN(C)C(=O)CCSC(SCCC(=O)O)c1cccc(/C=C/c2ccc3ccc(Cl)cc3n2)c1 (stereo not shown) [MK-571]
basolateral to apical dosing CDF flux ratio in the presence of MK-571 (Caco-2 cells [1]; CDFDA dosing, control approximately 3): ~0.8 | AB Donor (apical) CDF at 120 minutes, mean (Caco-2 cells [1]; [10]): 115 pmoles/well | AB Intracellular CDF at 120 minutes, mean (Caco-2 cells [1]; [10]): 15 pmoles/well | AB directional CDF flux, mean (Caco-2 cells [1]; [11]): 0.51 pmol/min | BA Donor (basolateral) CDF at 120 minutes, mean (Caco-2 cells [1]; [12]): 249 pmoles/well | BA Intracellular CDF at 120 minutes, mean (Caco-2 cells [1]; [12]): 26 pmoles/well | BA directional CDF flux, mean (Caco-2 cells [1]; [13]): 0.39 pmol/min | fold increase of basolateral membrane CDF clearance (Caco-2 cells [2]; 100 μM MK-571, the highest concentration evaluated): up to 2 fold | model predicted effect on CDF clearance across the apical membrane (Caco-2 cells [2]; CDFDA dosing): not altered | β-adjustment factor for enhancement of basolateral membrane clearance (Clcdf,bl), estimate (% RSE) (Caco-2 cells [2]; apical CDFDA dosing): 1.7 × 10^−2 (<0.1) | β-adjustment factor for enhancement of basolateral membrane clearance (Clcdf,bl), estimate (% RSE) (Caco-2 cells [2]; basolateral CDFDA dosing): 2.4 × 10^−2 (0.4) | effect on CDFDA hydrolysis in Caco-2 cell homogenates [3]: no effect

Compound: lucifer yellow
lucifer yellow clearance (Caco-2 cells [7]): 8.7 ± 0.24 × 10^−5 mL/min

Compound: O=c1c(-c2ccc(O)cc2)coc2cc(O)cc(O)c12 [Genistein]
AB Donor (apical) CDF at 120 minutes, mean (Caco-2 cells [1]; [10]): 301 pmoles/well | AB Intracellular CDF at 120 minutes, mean (Caco-2 cells [1]; [10]): 85 pmoles/well | AB directional CDF flux, mean (Caco-2 cells [1]; [11]): 1.25 pmol/min | BA Donor (basolateral) CDF at 120 minutes, mean (Caco-2 cells [1]; [12]): 427 pmoles/well | BA Intracellular CDF at 120 minutes, mean (Caco-2 cells [1]; [12]): 134 pmoles/well | BA directional CDF flux, mean (Caco-2 cells [1]; [13]): 2.68 pmol/min | model predicted effect on CDF efflux (Caco-2 cells [2]; CDFDA dosing, genistein exposure): no predicted effects | β-adjustment factor for enhancement of CDFDA hydrolysis clearance (Clhydrolysis), estimate (% RSE) (Caco-2 cells [2]; apical CDFDA dosing): 6.9 × 10^−3 (<0.1) | β-adjustment factor for enhancement of CDFDA hydrolysis clearance (Clhydrolysis), estimate (% RSE) (Caco-2 cells [2]; basolateral CDFDA dosing): 2.8 × 10^−2 (0.6) | effect on CDFDA hydrolysis observed in vitro [3]: stimulation of CDFDA hydrolysis

Compound: CC(C)(C)C(=O)OCOP(=O)(COCCn1cnc2c(N)ncnc21)OCOC(=O)C(C)(C)C [adefovir dipivoxil]
total metabolite production (Caco-2 cells [8]; apical dosing): 93% | total metabolite production (Caco-2 cells [8]; basolateral dosing): 34%

AB Donor (apical) CDF at 120 minutes, mean (Caco-2 cells [1]; [17]): 101 pmoles/well | AB Intracellular CDF at 120 minutes, mean (Caco-2 cells [1]; [17]): 29 pmoles/well | AB directional CDF flux, mean (Caco-2 cells [1]; apical 5 μM CDFDA alone (Control), 48 filters): 0.28 pmol/min | total CDF production, % of the CDFDA dose (Caco-2 cells [1]; apical dosing): 6.7 ± 3.10% | BA Donor (basolateral) CDF at 120 minutes, mean (Caco-2 cells [1]; [18]): 143 pmoles/well | BA Intracellular CDF at 120 minutes, mean (Caco-2 cells [1]; [18]): 83 pmoles/well | BA directional CDF flux, mean (Caco-2 cells [1]; basolateral 5 μM CDFDA alone (Control), 48 filters): 0.81 pmol/min | total CDF production, % of the CDFDA dose (Caco-2 cells [1]; basolateral dosing): 4.3 ± 1.21% | fold larger CDFDA hydrolysis clearance for basolateral versus apical dosing (Caco-2 cells [2]): 1.8 fold | Clhydrolysis, intracellular hydrolysis of CDFDA, parameter estimate (% RSE) (Caco-2 cells [2]; apical dosing 5 μM CDFDA): 8.2 × 10^−4 (<0.1) mL/min | Clhydrolysis, bootstrap analysis median (90% confidence interval) (Caco-2 cells [2]; [16]): 1.6 × 10^−3 (1.2 – 1.9 × 10^−3) mL/min | Clhydrolysis, intracellular hydrolysis of CDFDA, parameter estimate (% RSE) (Caco-2 cells [2]; basolateral dosing 5 μM CDFDA): 1.5 × 10^−3 (0.1) mL/min | half-life of CDFDA hydrolysis in transport buffer [9]: > 100 h | clearance of CDFDA hydrolysis in transport buffer ([9]; translated from half-life): 3e-07 mL/min
Compound: CDF diacetate [CDFDA]
